Measurements reported in ChEMBL document CHEMBL1157584, “Discovery of 4-amino-1-(7H-pyrrolo[2,3-d]pyrimidin-4-yl)piperidine-4-carboxamides as selective, orally active inhibitors of protein kinase B (Akt)” (J Med Chem, 2010).
≈ marks a conversion by molar mass, not a printed value. Values belong to the compound of their own block, whether it stands above or below them.

Tests used:
[1] = Solubility in aqueous buffer at pH 6.5; assay type: physicochemical
Mus musculus [2] = assay: Plasma clearance in mouse at 25 mg/kg, iv; assay type: ADME, organism-based; design: dose 25 mg/kg, route intravenous; settings: in vivo
[3] = Solubility in aqueous buffer at pH 7.0; assay type: physicochemical
Mus musculus [4] = assay: Volume of distribution at steady state in mouse at 5 mg/kg, iv; assay type: ADME, organism-based; design: dose 5 mg/kg, route intravenous; settings: in vivo
In short: (§1)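 Mice received a single iv dose, and plasma drug levels were followed over time. Pharmacokinetic parameters, including Vss in L, were fitted to model 201 with default settings.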

[5] = Plasma concentration in CrTac:Ncr-Fox1 (nu) athymic mouse bearing human U87MG cells at 200 mg/kg, po single dose after 4 hrs; assay type: ADME, organism-based, U-87MG ATCC; design: dose 200 mg/kg, route oral
In short: (§2)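 U87MG xenograft-bearing athymic mice given a single oral dose of 200 mg/kg. Compound levels measured in plasma and tumor samples 4 h after dosing.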

[6] = Oral bioavailability in mouse at 5 mg/kg; assay type: ADME, organism-based; settings: in vivo
[7] = Drug level in CrTac:Ncr-Fox1 (nu) athymic mouse tumor bearing human U87MG cells at 200 mg/kg, po single dose after 4 hrs; assay type: ADME, organism-based, Neoplasm, U-87MG ATCC; design: dose 200 mg/kg, route oral; settings: read-out: Drug uptake; in short: as §2
Mus musculus [8] = assay: Plasma clearance in mouse at 5 mg/kg, iv; assay type: ADME, organism-based; design: dose 5 mg/kg, route intravenous; settings: in vivo
Mus musculus [9] = assay: Half life in mouse at 5 mg/kg, iv; assay type: ADME, organism-based; design: dose 5 mg/kg, route intravenous; settings: in vivo
Mus musculus [10] = assay: Plasma clearance in mouse at 10 mg/kg, iv; assay type: ADME, organism-based; design: dose 10 mg/kg, route intravenous; settings: in vivo
Mus musculus [11] = assay: Volume of distribution at steady state in mouse at 10 mg/kg, iv; assay type: ADME, organism-based; design: dose 10 mg/kg, route intravenous; settings: in vivo; in short: as §1
Mus musculus [12] = assay: Half life in mouse at 10 mg/kg, iv; assay type: ADME, organism-based; design: dose 10 mg/kg, route intravenous; settings: in vivo
[13] = Oral bioavailability in mouse at 10 mg/kg; assay type: ADME, organism-based; settings: in vivo

solubility [1]: 260 µg/mL (≈ 761 µM)
CL (Mus musculus [2]): 0.33 L/h
solubility [3]: Insoluble
Compound: NC1(Cc2ccc(Cl)cc2)CCN(c2ncnc3[nH]ccc23)CC1

Vdss (Mus musculus [4]): 0.06 L
concentration at 4 h [5]: 20 µM
bioavailability [6]: 58%
concentration at 4 h [7]: 43 µM
CL (Mus musculus [8]): 0.08 L/h
t1/2 (Mus musculus [9]): 54 min
Compound: NC1(C(=O)NCc2ccc(Cl)cc2)CCN(c2ncnc3[nH]ccc23)CC1

CL (Mus musculus [10]): 0.31 L/h
Vdss (Mus musculus [11]): 0.27 L
t1/2 (Mus musculus [12]): 47.4 min
bioavailability [13]: < 1%
Compound: CC(C)(C)c1ccc(CC2(N)CCN(c3ncnc4[nH]ccc34)CC2)cc1
